Most compounds without a hit are left out; they make up all but 3.1% or so of the library.
MPTP block: blocks calcium-induced mitochondrial swelling | inhibition, % at 10 µM | AID 602449 | isolated mouse mitochondria, Ca2+ swelling absorbance, 30 min | 360,000 compounds, 1.4% hits;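 active means inhibition of 50% or more, scaled per plate between neutral and stimulator controls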;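 further: 0% = DMSO wells given calcium and 100% = 1 mM EGTA wells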
ADAM17 inh: inhibits human ADAM17; 370,000 compounds, 0.83% hits; recombinant ADAM17, EDANS/DABCYL FRET peptide cleavage; inhibition, % at 6.95 µM;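 active means inhibition above the mean of compounds lying between control limits plus 3 SD, set per campaign, cut at about 8.5% in these data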;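 further: 0% = DMSO-only wells as the low control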
Target sequence (P78536 215-824 limits assumed): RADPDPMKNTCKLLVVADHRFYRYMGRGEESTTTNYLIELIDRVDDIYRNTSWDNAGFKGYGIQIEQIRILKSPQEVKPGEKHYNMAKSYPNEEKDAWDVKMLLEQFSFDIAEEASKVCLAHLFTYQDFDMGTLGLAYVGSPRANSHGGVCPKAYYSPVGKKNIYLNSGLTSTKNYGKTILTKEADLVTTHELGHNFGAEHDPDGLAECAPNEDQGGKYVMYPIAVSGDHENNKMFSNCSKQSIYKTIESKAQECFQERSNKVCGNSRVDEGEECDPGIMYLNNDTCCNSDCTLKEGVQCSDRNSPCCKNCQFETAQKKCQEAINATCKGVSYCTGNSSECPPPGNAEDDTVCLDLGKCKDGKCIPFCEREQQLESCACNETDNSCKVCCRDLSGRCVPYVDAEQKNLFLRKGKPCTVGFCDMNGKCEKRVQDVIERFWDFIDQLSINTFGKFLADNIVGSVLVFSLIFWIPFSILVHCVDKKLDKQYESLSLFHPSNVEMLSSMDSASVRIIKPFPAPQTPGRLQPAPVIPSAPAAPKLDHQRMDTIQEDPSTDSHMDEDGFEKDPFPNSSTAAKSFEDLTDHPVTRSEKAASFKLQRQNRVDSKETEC
aDG glyco up: increases alpha dystroglycan glycosylation. Pro5-aDG cells, alpha-DG glycosylation AlphaScreen (IIH6); 0% Pro5, 100% B10-LARGE cell signal. activation, % at 10 µM. 360,000 compounds, 0.22% hits. AID 624168;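 active means activation of at least 8% versus controls, or a plate z-score of at least 8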;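 further: Pro5 are CHO cells carrying HIG-tagged alpha-DG that lacks glycosylation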
ADAM10 inh: inhibits human ADAM10 | inhibition, % at 7 µM | 370,000 compounds, 0.62% hits | recombinant ADAM10, EDANS/DABCYL FRET peptide cleavage, 3 h | O14672;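 active means inhibition above a per-campaign cutoff equal to the mean of compounds falling between control-based bounds plus 3 SD, cut at about 20% in these data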;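 further: 0% = DMSO wells while the 100% control is not disclosed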
Hep lipid drop: hepatic lipid droplet formation modulation. AML12 mouse hepatocytes, oleate lipid droplets, BODIPY imaging. inhibition, % at 6.5 µM. 240,000 compounds, 0.4% hits;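 active means lipid droplet intensity inhibited by at least 50%, with more than 500 cells counted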
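Test system: AML12 hepatocytes (mouse); reagent: oleate loading, 100 µM; dosing: one dose, 6.5 µM compound; incubation: overnight exposure; signal: fluorescence imaging, 20x objective, two fields per well; read-out basis: % inhibition of corrected integrated BODIPY droplet signal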
V-ATPase pH: alters yeast V-ATPase proton transport; S. cerevisiae, pHLuorin cytosolic pH fluorescence; response, % at 10 µM; 350,000 compounds, 0.37% hits; in the data active means response mostly above about 7.3%, no sharp cut-off; inactive means mostly below about 5.4%; further: actives read high
Hep lipid conf: confirmation of inhibitors of hepatic lipid droplet formation. shares compounds with Hep lipid drop. AML12 mouse hepatocytes, BODIPY lipid droplet imaging; droplets induced with 100 µM oleic acid. inhibition, % at 5.2 µM. 870 compounds, 65% hits;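 active means inhibition of lipid droplet metric at least 50%, with more than 300 cells in each of four replicates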;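 further: plate controls were DMSO with oleic acid for no effect and 5 µM Triacsin-C for full effect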
AML12 cytotox: toxic to AML12 mouse hepatocytes in counter-screen. DAPI nuclear morphology cytotoxicity imaging; hits give high values; cells fed 100 µM oleate overnight. z-score at 5 µM. 870 compounds, 3% hits. shares compounds with Hep lipid drop; in the data active means z-score above about 6.3;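 further: compound exposure lasted overnight at 37 °C before fixation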
AML12 tox ATP: AML12 hepatocyte cytotoxicity, confirmed; shares compounds with Hep lipid drop; AID 463219; 530 tested, under 10 active; cytotoxicity, % at 50 µM; AML12 mouse hepatocyte viability, ATP luminescence; cells loaded with 100 µM oleic acid;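 active means cytotoxicity above 50% in each of four replicates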;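 further: compound exposure lasted overnight at 37 °C before the ATP read; 0% = DMSO-treated cells and 100% = wells with no cells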
* hit, by the source's call; . = not tested or not shown.

SMILES | MPTP block | ADAM17 inh | aDG glyco up | ADAM10 inh | Hep lipid drop | V-ATPase pH | Hep lipid conf | AML12 cytotox | AML12 tox ATP
O=C(Nc1ccccc1C(F)(F)F)OCCCN1CCC2(CCC(c3ccccc3)CC2)C1=O (stereo unspecified) | . | 3 | . | 12 | . | . | . | . | .
O=C(Nc1ccc2c(c1)OCO2)N1CCOCC1 | 1 | -4 | 3 | -13 | -5 | -1 | . | . | .
CSc1ccccc1OCc1cc(C(=O)N2CCN(c3ccccc3)CC2C)no1 (stereo unspecified) | 1 | 4 | 0 | 2 | -6 | 0 | . | . | .
COC(=O)CN(c1ccccc1)S(=O)(=O)c1ccccc1 | 0 | -1 | 0 | -1 | . | 1 | . | . | .
COc1cccc(NC(=O)Nc2ccncc2)c1 | 12 | 1 | 1 | 7 | -15 | 1 | . | . | .
CCOc1ccc(C(C)NC(=O)Cc2ccccc2)cc1OCC (stereo unspecified) | 0 | 1 | 0 | 6 | 53* | -2 | 73* | -1.4 | -1
O=S(=O)(c1ccccc1Br)N(Cc1cn(CC2CCCCC2)nn1)C1CC1 | . | -1 | . | -2 | . | . | . | . | .
COc1ccc(/C=N/N=C2\SCC(=O)N2c2c(C)n(C)n(-c3ccccc3)c2=O)cc1OC | 2 | 1 | 0 | 2 | 62* | 2 | 32 | -0.53 | .
COc1ccccc1NC(=S)N(C(C)C)C(C)c1ccccn1 (stereo unspecified) | 8 | -5 | 0 | -6 | -50 | -1 | . | . | .
COCCNC(=S)N/N=C(\C)c1ccc(-n2ccnc2)cc1 | 0 | -2 | 4 | 1 | -2 | 4 | . | . | .
CCC(Sc1nc2ccsc2c(=O)n1-c1ccc(Cl)c(C)c1)C(=O)NCc1ccco1 (stereo unspecified) | 1 | 2 | 0 | 10 | 54* | 2 | 64* | 0.076 | .
CN1C(=O)C[C@@](C#N)(C(=O)Nc2nc3ccc(F)cc3s2)[C@H]1c1ccccc1 | . | 1 | . | -2 | . | . | . | . | .
O=C(CN[C@@H](Cc1c[nH]c2ccccc12)C(=O)NCCc1c[nH]c2ccccc12)NC1CCCCC1 | . | 0 | . | 4 | . | . | . | . | .
O=C(Nc1ccc(Cl)c([N+](=O)[O-])c1)Nc1nc2ccccc2s1 | . | . | . | . | -3 | . | . | . | .
Cc1ccc(C)c(N2CCN(C(=O)c3ccc(CS(=O)Cc4ccc(Cl)cc4)o3)CC2)c1 (stereo unspecified) | 0 | 5 | 0 | 11 | -64 | 1 | . | . | .
O=C(Nc1ccc([N+](=O)[O-])cn1)c1cc(-c2cccc(Cl)c2)nc2ccccc12 | 18 | -1 | 0 | -1 | 68* | 0 | 38 | 0.22 | .
CCOC(=O)C1(CCOc2ccccc2)CCN(Cc2ccncc2)CC1 | -2 | -3 | 0 | -6 | -14 | -2 | . | . | .
CCn1cc(C(=O)NCCCN(CC(C)C)CC(C)C)c(=O)c2cc(S(=O)(=O)N(C)C3CCCCC3)ccc21 | 0 | 4 | 0 | 2 | 69* | 4 | 24 | -0.027 | .
CCOC(=O)C1CCC(CN(Cc2ccccc2)S(=O)(=O)c2ccc([N+](=O)[O-])cc2)CC1 (stereo unspecified) | 1 | -3 | 0 | -10 | 59* | 1 | 82* | -0.46 | 6
C=CCC(=O)N1CCC(n2nccc2NC(=O)CCOc2ccccc2)CC1 | 0 | -1 | 0 | 3 | 61* | 2 | 19 | -0.46 | .
CCOC(=O)C1CCN(C(=O)C2(NC(=O)Nc3ccc(F)cc3F)CCCCC2)CC1 | -1 | -3 | 0 | 0 | 69* | 0 | 97* | -0.0011 | 12
Cc1cccc(CNC(=S)OCCN2CCCC23CCC(c2ccccc2)CC3)c1 (stereo unspecified) | . | 4 | . | 7 | . | . | . | . | .
CCOc1ncccc1C(=O)OC(C)C(=O)Nc1ccc(CC)cc1 (stereo unspecified) | 1 | 2 | 0 | 7 | 53* | 0 | 97* | -0.59 | 16
Cc1cccc(NC(=S)NNC(=O)Cc2ccccc2)c1 | 1 | 0 | 0 | 0 | 16 | 0 | . | . | .
Cc1cc(C)cc(N(CC(=O)O)S(=O)(=O)c2c(C)noc2C)c1 | 0 | 0 | 0 | -3 | 58* | 3 | 28 | -0.91 | .
SMILES | MPTP block | ADAM17 inh | aDG glyco up | ADAM10 inh | Hep lipid drop | V-ATPase pH | Hep lipid conf | AML12 cytotox | AML12 tox ATP
Clc1cccc(Nc2nc(-c3ccncc3)cs2)c1 | 25 | 1 | 1 | -9 | 91* | -1 | 58 | 17* | .
CCNc1nc(N)c(C(=O)c2ccc(Cl)s2)s1 | 0 | 1 | 0 | 9 | 52* | 1 | 26 | -0.34 | .
COc1ccc(NC(=O)CN2C(=O)NC(c3ccccc3)(c3ccccc3)C2=O)cc1OC | -2 | 1 | 0 | 7 | 105* | -2 | 103* | -0.13 | 2
COC(=O)C1CCN(C2=C(NS(=O)(=O)c3ccc(Cl)cc3)C(=O)c3ccccc3C2=O)CC1 | 5 | -1 | 0 | 9 | 4 | -5 | . | . | .
O=C1/C(=C/c2ccc([N+](=O)[O-])cc2)CCC1C1CCCC1 (stereo unspecified) | -1 | -1 | 0 | -4 | 54* | 4 | 15 | -0.71 | .
CCOc1ccc(C(C)NC(=O)Cc2ccccc2F)cc1OCC (stereo unspecified) | -1 | 0 | 0 | 10 | 50* | -1 | 93* | 0.4 | 10
O=C(CCC(=O)c1ccc(F)cc1)Nc1cccc(S(=O)(=O)Nc2cccc(Cl)c2)c1 | 13 | 6 | 0 | 15 | 51* | -7 | -39 | 0.023 | .
CCOC(=O)c1c(C)[nH]c(C)c1S(=O)(=O)N1CCN(c2ccc([N+](=O)[O-])cc2)CC1 | 1 | 1 | 0 | 2 | 93* | 4 | -33 | 0.74 | .
CC(C)c1ccccc1-n1c(SCC(=O)c2ccc3c(c2)NC(=O)CO3)nc2ccccc2c1=O | 1 | -4 | 1 | 3 | 54* | -2 | 59 | -1.3 | 3
O=C(OC12CCCN(C1)/C(=C/c1ccccc1)C2)c1ccc(F)cc1 (stereo unspecified) | . | 0 | . | -15 | . | . | . | . | .
FC(F)(F)c1ccc(Cl)c(NC(=S)N/N=C/c2ccccc2C(F)(F)F)c1 | 3 | -2 | 0 | 6 | 52* | 2 | 104* | 0.61 | 1
CN(C)S(=O)(=O)c1cccc(NC(=O)C(c2ccccc2)c2ccccc2)c1 | 0 | -2 | 0 | 4 | -39 | -1 | . | . | .
